In brackets after ≈: the same amount, converted by molar mass.
Experiments:
[1] = system: Staphylococcus epidermidis; experiment: Antibacterial activity against Staphylococcus epidermidis 155 after 18 hrs; assay type: functional; details: Staphylococcus epidermidis, 155, 18 h
In short: (§1)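 Broth microdilution in Nutrient Broth No. 2; stocks in ethanol diluted to 0.01–128 µg/ml (triclosan) or 0.25–256 µg/ml (glycosides). Overnight 37 °C NB2 cultures diluted 1 in 10^4 in saline and added to the dilutions. Incubation at 37 °C with agitation, OD read every 15 min; MIC is the lowest concentration preventing any OD rise after 18 h.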

[2] = system: Staphylococcus aureus; experiment: Antibacterial activity against Staphylococcus aureus ATCC 25923 after 18 hrs; assay type: functional; details: ATCC 25923, 18 h; in short: as §1
[3] = system: Escherichia coli; experiment: Antibacterial activity against Escherichia coli 700728 after 18 hrs; assay type: functional; details: Escherichia coli, 700728, 18 h; in short: as §1
[4] = system: Streptococcus agalactiae; experiment: Antibacterial activity against Streptococcus agalactiae OCC 182 after 18 hrs; assay type: functional; details: OCC 182, 18 h
In short: (§2)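 Broth microdilution in Nutrient Broth No. 2. Ethanol stocks were diluted in broth to 0.01–128 µg/ml for triclosan and 0.25–256 µg/ml for glycosides. Overnight 37°C NB2 cultures were diluted 1 in 10^4 in saline and added to the wells. Plates were incubated at 37°C with OD read every 15 min after agitation. MIC was the lowest concentration giving no OD increase at 18 h.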

[5] = system: Bacillus cereus; experiment: Antibacterial activity against Bacillus cereus ATCC 14579 after 18 hrs; assay type: functional; details: ATCC 14579, 18 h; in short: as §1
[6] = system: Streptococcus pneumoniae; experiment: Antibacterial activity against Streptococcus pneumoniae ATCC 49619 after 18 hrs; assay type: functional; details: ATCC 49619, 18 h; in short: as §2
[7] = system: Pseudomonas aeruginosa; experiment: Antibacterial activity against Pseudomonas aeruginosa ATCC 27853 after 18 hrs; assay type: functional; details: ATCC 27853, 18 h; in short: as §1
[8] = system: Salmonella enterica subsp. enterica serovar Abony; experiment: Antibacterial activity against Salmonella enterica subspecies enterica serotype Abony NCTC 6017 after 18 hrs; assay type: functional; details: NCTC 6017, 18 h; in short: as §1
[9] = system: Klebsiella pneumoniae; experiment: Antibacterial activity against Klebsiella pneumoniae ATCC 13883 after 18 hrs; assay type: functional; details: ATCC 13883, 18 h; in short: as §1
[10] = system: Staphylococcus aureus; experiment: Antibacterial activity against Staphylococcus aureus ATCC 6538 after 18 hrs; assay type: functional; details: ATCC 6538, 18 h; in short: as §1
[11] = system: Salmonella enteritidis; experiment: Antibacterial activity against Salmonella enterica subspecies enterica serotype Enteritidis 13076 after 18 hrs; assay type: functional, Salmonella enterica subsp. enterica serovar Enteritidis; details: Salmonella enterica, 13076, 18 h; in short: as §1
[12] = system: Citrobacter freundii; experiment: Antibacterial activity against Citrobacter freundii OCC 851 after 18 hrs; assay type: functional; details: OCC 851, 18 h; in short: as §1
[13] = system: Streptococcus pyogenes; experiment: Antibacterial activity against Streptococcus pyogenes ATCC 19615 after 18 hrs; assay type: functional; details: ATCC 19615, 18 h; in short: as §2
[14] = system: Staphylococcus aureus; experiment: Antibacterial activity against Staphylococcus aureus ATCC 29213 after 18 hrs; assay type: functional; details: ATCC 29213, 18 h; in short: as §1
[15] = Antibacterial activity against Salmonella enterica subspecies enterica serotype Nottingham NCTC 7832 after 18 hrs; assay type: functional, Salmonella enterica subsp. enterica serovar Nottingham; details: NCTC 7832, 18 h; in short: as §1
[16] = system: Escherichia coli; experiment: Antibacterial activity against Escherichia coli ATCC 10536 after 18 hrs; assay type: functional; details: ATCC 10536, 18 h; in short: as §1
[17] = system: Klebsiella aerogenes; experiment: Antibacterial activity against Klebsiella aerogenes NCTC 8167 after 18 hrs; assay type: functional; details: NCTC 8167, 18 h; in short: as §1
[18] = system: Escherichia coli; experiment: Antibacterial activity against Escherichia coli OCC 122 after 18 hrs; assay type: functional; details: OCC 122, 18 h; in short: as §1
[19] = system: Enterococcus faecalis; experiment: Antibacterial activity against Enterococcus faecalis ATCC 29212 after 18 hrs; assay type: functional; details: ATCC 29212, 18 h; in short: as §1
[20] = system: Staphylococcus epidermidis; experiment: Antibacterial activity against Staphylococcus epidermidis ATCC 14990 after 18 hrs; assay type: functional; details: ATCC 14990, 18 h; in short: as §1
[21] = system: Escherichia hermannii; experiment: Antibacterial activity against Escherichia hermannii 33650 after 18 hrs; assay type: functional; details: Atlantibacter hermannii, 33650, 18 h; in short: as §1
[22] = system: Enterococcus faecalis; experiment: Antibacterial activity against Enterococcus faecalis ATCC 33186 after 18 hrs; assay type: functional; details: ATCC 33186, 18 h; in short: as §1
[23] = system: Cronobacter sakazakii; experiment: Antibacterial activity against Cronobacter sakazakii 29544 after 18 hrs; assay type: functional; details: Cronobacter sakazakii, 29544, 18 h; in short: as §1
[24] = system: Proteus vulgaris; experiment: Antibacterial activity against Proteus vulgaris OCC 195 after 18 hrs; assay type: functional; details: OCC 195, 18 h; in short: as §1
[25] = system: Hafnia alvei; experiment: Antibacterial activity against Hafnia alvei 13337 after 18 hrs; assay type: functional; details: Hafnia alvei, 13337, 18 h; in short: as §1
[26] = system: Staphylococcus epidermidis; experiment: Antibacterial activity against Staphylococcus epidermidis ATCC 12228 after 18 hrs; assay type: functional; details: ATCC 12228, 18 h; in short: as §1
[27] = Antibacterial activity against Salmonella enterica subspecies enterica serotype Arizonae OCC 706 after 18 hrs; assay type: functional, Salmonella enterica subsp. enterica serovar Arizonae; details: OCC 706, 18 h; in short: as §1
[28] = system: Streptococcus pneumoniae; experiment: Antibacterial activity against Streptococcus pneumoniae 6305 after 18 hrs; assay type: functional; details: Streptococcus pneumoniae, 6305, 18 h; in short: as §2
[29] = system: Bacillus subtilis; experiment: Antibacterial activity against Bacillus subtilis NCTC 10073 after 18 hrs; assay type: functional; details: NCTC 10073, 18 h; in short: as §1

MIC [1]: 8 to 32 µg/mL (≈ 17.7 to 70.8 µM)
MIC [2]: 8 to 16 µg/mL (≈ 17.7 to 35.4 µM)
MIC [3]: 16 to 64 µg/mL (≈ 35.4 to 142 µM)
MIC [4]: > 256 µg/mL
MIC [5]: > 256 µg/mL
MIC [6]: 128 µg/mL (≈ 283 µM)
MIC [7]: > 256 µg/mL
MIC [8]: 32 to 64 µg/mL (≈ 70.8 to 142 µM)
MIC [9]: 1 µg/mL (≈ 2.21 µM)
MIC [10]: 8 to 16 µg/mL (≈ 17.7 to 35.4 µM)
MIC [11]: 32 to 64 µg/mL (≈ 70.8 to 142 µM)
MIC [12]: 64 µg/mL (≈ 142 µM)
MIC [13]: 256 µg/mL (≈ 567 µM)
MIC [14]: 8 to 16 µg/mL (≈ 17.7 to 35.4 µM)
MIC [15]: 32 to 64 µg/mL (≈ 70.8 to 142 µM)
MIC [16]: 16 to 64 µg/mL (≈ 35.4 to 142 µM)
MIC [17]: 32 µg/mL (≈ 70.8 µM)
MIC [18]: 16 to 64 µg/mL (≈ 35.4 to 142 µM)
MIC [19]: > 256 µg/mL
MIC [20]: 8 to 32 µg/mL (≈ 17.7 to 70.8 µM)
MIC [21]: 32 µg/mL (≈ 70.8 µM)
MIC [22]: > 256 µg/mL
MIC [23]: 128 µg/mL (≈ 283 µM)
MIC [24]: 64 µg/mL (≈ 142 µM)
MIC [25]: 16 µg/mL (≈ 35.4 µM)
MIC [26]: 8 to 32 µg/mL (≈ 17.7 to 70.8 µM)
MIC [27]: 32 to 64 µg/mL (≈ 70.8 to 142 µM)
MIC [28]: 128 µg/mL (≈ 283 µM)
MIC [29]: 256 µg/mL (≈ 567 µM)
SMILES: OC[C@H]1O[C@H](Oc2cc(Cl)ccc2Oc2ccc(Cl)cc2Cl)[C@H](O)[C@@H](O)[C@H]1O

— ChEMBL document CHEMBL4325893, “Synthesis and antibacterial profiles of targeted triclosan derivatives” (2019)
